Assay outcomes as filed in PubChem BioAssay.
AHR act: activators of human aryl hydrocarbon receptor. P35869. AHR-responsive luciferase reporter cells, luminescence. activation, % at 5 µM. 320,000 tested, 2.5% active; in the data active = activation above about 47%;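 note: 0% = vehicle wells and 100% = reference agonist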
bovine MsrA act: activators of bovine methionine sulfoxide reductase A | 360,000 tested, 0.3% active | activation, % at 10.6 µM | AID 602163 | purified bovine MsrA, absorbance read-out; in the data active = activation above about 7.5%;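 note: 0% = vehicle and 100% = reference activator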
AI-2 QS mod: Vibrio harveyi AI-2 quorum sensing modulation. 300,000 tested, 0.4% active. activity change, % at 7.5 µM. Vibrio harveyi JMH597 AI-2 luminescence/OD600 ratio, 9 h; hits give low values; strain lacks LuxN and CqsS sensors; 0 = neutral-control median; in the data active = activity change below about -75%, passing the limit was not always enough;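 note: luminescence divided by OD600 gain over 9 h not by final OD600 alone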
m5-HT2A agonist: mouse HTR2A agonism via beta-arrestin recruitment; 360,000 tested, 0.66% active; CHO-K1 mHTR2A beta-arrestin complementation, luminescence; percent of 30 µM serotonin response; activation, % at 7.6 µM; P35363;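 active = activation above a run cutoff, the mean activation of all tested compounds plus 3 SD, cut at about 14% in these data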;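 note: 0% = plate median of compound wells and 100% = 30 µM serotonin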
Tb MetRS inh: blocks T. brucei methionyl-tRNA synthetase activity | purified T. brucei MetRS, ATP depletion, Kinase-Glo luminescence | inhibition, % at 11.9 µM | 360,000 tested, 0.4% active | AID 624268;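 active = inhibition above a per-plate cutoff of the control wells' mean inhibition plus 3 SD, cut at about 5.5% in these data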;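 note: 0% = DMSO wells median and 100% = median of wells with control inhibitor compound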
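Test system – parasite MetRS enzyme · Reagent – substrates ATP, L-methionine and bulk Escherichia coli tRNA · Doses – 11.9 µM compound single dose, 0.9% DMSO · Times – 15 min enzyme-compound preincubation, 2 h reaction, 10 min detection, 25 °C · Signal – Kinase-Glo luminescence, ATP depletion format · Controls – DMSO-only wells as low control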
MsrA inh: bovine MsrA inhibition; inhibition, % at 15.5 µM; AID 651718; purified bovine MsrA, absorbance read-out; 360,000 tested, 0.75% active; in the data active = inhibition above about 4.5%;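 note: 0% = vehicle wells with enzyme and 100% = reference inhibitor wells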
Active calls of the source: *; . = no result given. Most compounds without a hit are left out; they make up all but 4.4% or so of the library.

SMILES	AHR act	bovine MsrA act	AI-2 QS mod	m5-HT2A agonist	Tb MetRS inh	MsrA inh
O=C(Nc1cccc(Cl)c1)NN(c1ccccc1)C1CCS(=O)(=O)C1 (stereo not drawn)	.	.	.	.	.	-0.2
COc1cccc(N/C(N)=N/c2nc(C(F)(F)F)cc(C(F)(F)F)n2)c1	18.2	-4.9	2.7	2.4	-0.6	2.1
COc1ccc(OC)c(/C=C/C(=O)c2ccc3c(c2)OCCO3)c1	24.3	-3.4	16.2	-6.5	-0.7	0.9
COc1ccc(-c2c(C(=O)c3ccc(Br)cc3)[nH]c(N)c2C(=O)NCCc2c[nH]c3ccccc23)cc1OC	.	.	.	.	.	0.7
COc1ccc(S(=O)(=O)N(CC(=O)Nc2ccc3c(c2)OCO3)c2ccccc2OC)cc1	47.1*	1.1	5.5	-4.1	-1.4	-0.8
COCc1cc(C)nc(Nc2ccccc2OC)c1C#N	52.2*	-3.6	27.1	3.1	-0.3	1.3
CCN(CC)c1ccc(N=Cc2ccc(N(CC)CC)cc2O)cc1	7.0	1.4	11.2	-0.7	0.0	4.6*
CCc1ccc2oc(-c3ccc(OC)cc3)cc(=Nc3c(C)n(C)n(-c4ccccc4)c3=O)c2c1	56.6*	-1.0	5.9	-21.2	-0.2	1.9
Cc1cc(C)n(CCC(=O)N/N=C/c2ccc(O)cc2)n1	3.1	-3.9	6.6	-2.6	-0.6	1.0
O=C(/C=C(/c1ccc(Cl)cc1)n1cncn1)c1ccccc1	64.5*	-1.2	0.8	1.7	-0.5	2.3
COc1ccc(Cl)cc1Nc1nc(-c2sc(NC(=O)C(C)(C)C)nc2C)cs1	16.0	-0.3	29.6	0.4	0.7	0.3
CC1CCCCC1NC(=O)COC(=O)c1c2c(nc3ccccc13)/C(=C\c1ccco1)CC2 (stereo not drawn)	.	-0.5	.	-2.2	0.0	0.5
Cc1cc(C)cc(OCC(=O)N/N=C/c2ccccn2)c1	12.9	-2.7	33.0	4.1	-0.2	-0.5
O=C(Nc1ccc(Cl)cc1)c1csc(-c2ccccc2)n1	96.8*	-10.2	17.2	2.2	-1.1	-0.2
O=C1CN(C(=O)CSc2nc(-c3ccccc3)cs2)c2ccccc2N1	58.2*	-4.5	12.5	-1.9	-0.5	0.7
Fc1ccccc1N=C1NN=C(c2ccccc2)CS1	46.8	-7.2	42.7	1.1	-0.8	-0.2
COc1ccc(/C=N/NC(=S)NCc2ccccc2)cc1OC	20.6	-10.7	12.7	6.3	-1.6	2.4
Cc1c(C(=O)NN)nn(-c2ccc(F)cc2)c(=O)c1C#N	9.5	-1.0	-1.8	2.7	-1.2	0.5
CN1C(=O)c2ccc(C(=O)Nc3ccccc3O)cc2C1=O	55.8*	-2.5	5.6	-2.1	-0.5	-0.4
COc1ccc(Nc2nnc(-c3ccc4c(c3)OCO4)o2)cc1	.	.	.	.	.	-1.0
Oc1ccc(-c2csc(-c3c[nH]c4ccccc34)n2)c(O)c1	61.1*	-4.3	14.1	-1.6	0.7	0.9
COc1cccc(NC(=O)Cn2nnc(C(=O)Nc3ccccc3)c2N)c1	34.9	2.6	-0.2	1.2	3.6	0.9
CC(=O)NCC1COc2ccccc2O1 (stereo not drawn)	22.1	-5.7	3.3	12.5	-0.6	-0.3
COc1cccc(-n2c([S-])c(C(=O)Nc3ccc(S(=O)(=O)N4CCOCC4)cc3)[n+]3cc(C(N)=O)ccc23)c1	64.5*	0.2	18.5	2.5	0.5	1.1
COc1ccc(Cl)cc1N(CC(=O)NCCSc1ccccn1)S(=O)(=O)c1ccccc1	1.6	-0.6	24.8	-4.4	-0.5	-0.6
SMILES	AHR act	bovine MsrA act	AI-2 QS mod	m5-HT2A agonist	Tb MetRS inh	MsrA inh
O=C(O)c1cccc(Nc2cc(Cl)c3nonc3c2[N+](=O)[O-])c1	-1.0	-7.3	9.7	1.4	0.2	4.6*
CCc1ccccc1NC(=O)c1sc2nc(C)cc(C)c2c1N	66.8*	-13.3	16.1	13.7	-0.2	0.6
CCn1c2ccccc2c2cc(NC(=O)c3ccc(Br)o3)ccc21	62.7*	-2.2	13.3	5.4	0.0	1.2
Cc1ccc(NC(=O)c2cc(C(=O)Nc3ccc(C)cc3)n(C)n2)cc1	61.7*	-1.6	5.7	-3.7	0.5	-1.4
Cn1c(NCc2cccs2)nc2ccccc21	48.7*	-2.3	14.7	9.6	-0.1	1.1
O=C(CSc1nc2[nH]ncc2c(=O)[nH]1)NCCc1ccccc1	78.4*	2.1	0.3	-3.4	-0.5	-0.9
C[C@H]1CN(S(=O)C(C)(C)C)[C@H](CCO)/C1=C\c1ccccc1 (stereo partly drawn)	.	-6.6	.	3.5	0.2	-1.9
Cc1ccc(S(=O)(=O)N2[C@@H](c3ccc(C(C)(C)C)cc3)C(C(=O)O)=CC[C@H]2c2ccc(Cl)cc2)cc1	0.3	-1.6	.	2.5	-0.2	0.6
